Only a sample is shown.
Apaf1 activ: activators of human Apaf-1 apoptosome; Apaf-1 apoptosome caspase-3 activation, DEVD-Rh110 fluorescence; hits give low values; activity change, negative = activation, % at 20 µM; 330,000 tested, 0.31% active; AID 489031;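 active = activity change at or below -40% at 20 µM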
Target sequence (O14727 whole entry, looked up): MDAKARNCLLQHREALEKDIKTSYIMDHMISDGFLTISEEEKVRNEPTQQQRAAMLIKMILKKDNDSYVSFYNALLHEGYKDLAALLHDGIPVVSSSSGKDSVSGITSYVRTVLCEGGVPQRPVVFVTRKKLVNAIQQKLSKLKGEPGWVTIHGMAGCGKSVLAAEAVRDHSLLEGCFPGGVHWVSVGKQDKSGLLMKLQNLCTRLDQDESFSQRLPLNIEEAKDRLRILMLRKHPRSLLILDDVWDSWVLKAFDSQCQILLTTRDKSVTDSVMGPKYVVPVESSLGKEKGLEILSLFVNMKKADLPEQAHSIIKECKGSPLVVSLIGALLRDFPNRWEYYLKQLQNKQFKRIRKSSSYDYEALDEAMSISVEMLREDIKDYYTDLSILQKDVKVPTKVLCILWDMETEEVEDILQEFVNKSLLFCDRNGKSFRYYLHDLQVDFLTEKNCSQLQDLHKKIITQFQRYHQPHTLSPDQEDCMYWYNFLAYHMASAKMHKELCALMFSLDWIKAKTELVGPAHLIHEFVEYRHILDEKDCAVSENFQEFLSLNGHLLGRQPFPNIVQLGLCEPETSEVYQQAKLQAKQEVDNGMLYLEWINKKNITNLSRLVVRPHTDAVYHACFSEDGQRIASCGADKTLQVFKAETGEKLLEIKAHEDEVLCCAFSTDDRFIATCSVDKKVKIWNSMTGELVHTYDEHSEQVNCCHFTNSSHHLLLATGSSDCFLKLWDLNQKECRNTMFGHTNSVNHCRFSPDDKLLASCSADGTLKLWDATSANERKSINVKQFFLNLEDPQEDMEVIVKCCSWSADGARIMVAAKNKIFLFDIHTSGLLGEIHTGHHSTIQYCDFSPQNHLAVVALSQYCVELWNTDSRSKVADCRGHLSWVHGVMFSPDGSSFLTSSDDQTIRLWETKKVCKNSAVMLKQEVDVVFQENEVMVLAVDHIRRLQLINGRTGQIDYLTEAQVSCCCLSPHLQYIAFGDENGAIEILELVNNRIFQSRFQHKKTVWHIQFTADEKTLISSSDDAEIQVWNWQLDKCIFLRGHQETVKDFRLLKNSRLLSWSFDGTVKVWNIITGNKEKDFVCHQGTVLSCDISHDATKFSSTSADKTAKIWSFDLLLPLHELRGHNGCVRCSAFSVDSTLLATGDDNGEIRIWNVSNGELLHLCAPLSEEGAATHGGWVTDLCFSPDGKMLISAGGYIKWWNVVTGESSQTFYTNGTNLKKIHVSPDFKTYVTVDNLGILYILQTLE
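System: Reconstituted apoptosome of Apaf-1, cytochrome c, caspase-9, procaspase-3 | Reagent: dATP, cytochrome c, and (Z-DEVD)2-Rh110 caspase-3 substrate | Times: 30 min compound preincubation and 50 min reaction, both room temperature | Detection: Caspase-3-released Rh110 fluorescence, 540 nm emission, 480 nm excitation | Measure: Caspase-3 activity via Apaf-1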
Rh110 interf act: interferes with Rh110 fluorescence, flagging false Apaf-1 activators. shares compounds with Apaf1 activ. Rh110 fluorescence interference, quenched caspase reaction, Ex480/Em540. fluorescence interference (activity change), % at 20 µM, hits read low. 980 tested, under 10 active;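 active = mean activity change at or below -40% when tested at 20 µM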
Apaf-1 act conf2: Apaf-1 (human) activation, single-dose confirmed. 980 tested, 5% active. activity change, negative = activation, % at 20 µM. reconstituted apoptosome caspase-3 activity, DEVD-Rh110 fluorescence; hits give low values. AID 504617. shares compounds with Apaf1 activ;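 active = mean activity change at or below -40%, meaning activation of 40% or more, at 20 µM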
Large screens that a line does not name were inactive (follow-up assays come after a bar, where shown).

CC1CN(S(=O)(=O)c2cccc(C(=O)N(CCc3ccccc3)Cc3ccccc3)c2)CC(C)O1 (stereo unspecified)	none
COc1cc(O)c(NC(C)=O)c2nonc12	none
O=C(/C=C/c1cc[n+](CC(=O)c2ccc3cccc4c3c2CC4)cc1)c1ccc2cccc3c2c1CC3	none
O=c1oc2cc(O)ccc2c2oc3cc(O)ccc3c12	Apaf1 activ -41 | Rh110 interf act inactive | Apaf-1 act conf2 inactive
O=C(COc1ccc(-c2ccccc2)cc1)NNC(=O)Nc1ccc(F)cc1F	Apaf1 activ -54 | Rh110 interf act inactive | Apaf-1 act conf2 inactive
O=C1CCC(C(=O)OCC(=O)N2N=C3/C(=C/c4ccccc4)CCCC3C2c2ccccc2)N1 (stereo unspecified)	none
O=C(NCc1ccc2c(c1)OCO2)c1cc(-c2ccccc2)c(N2CCOCC2)s1	Apaf1 activ -287 | Rh110 interf act inactive | Apaf-1 act conf2 inactive
CN1CCCC1CCNc1ccc2sc3ccccc3c(=O)c2c1 (stereo unspecified)	none
COc1cc(Br)c(C(=O)c2nccc3cc(OC)c(OC)cc23)cc1OC	none
COC(=O)CCC(=O)OC1(C)C(=O)C=C2C=C(C3CC3)N(CCCCO)C=C2C1=O (stereo unspecified)	none
Cc1ccsc1C=Nc1ccc(O)cc1	none
CCNc1ccccc1CP(=O)(c1ccccc1)c1ccccc1O (stereo unspecified)	none
COc1ccc(NC(=O)Nc2ccc(O)c3ccccc23)cc1	none
Cn1c(=O)c2cc(NCc3ccccc3)nnc2n(C)c1=O	none
CN1CCN(c2ccc(-c3cccc(NC(=O)COc4ccccc4)c3)nn2)CC1	none
COc1cc(OC)c2c(-c3cccc(-c4ccc(CO)cc4)c3)cc(=O)oc2c1	none
C=CCn1c(SCC(=O)NCCc2ccccc2)nnc1C1CC1	none
CN1C(=O)CC(Nc2cccc3cccc(N)c23)C1=O (stereo unspecified)	none
O=C(c1ccc(Cn2c(=O)[nH]c3ccccc3c2=O)cc1)N1CCN(c2ccc(Cl)cc2)CC1	none
Nn1c(SCCOc2ccc(Cl)cc2)nnc1-c1cccnc1	Apaf1 activ -44 | Rh110 interf act inactive | Apaf-1 act conf2 inactive
CCOC(=O)c1[nH]c2ccc(Br)cc2c1NC(=O)CCN1CCCC(C)C1 (stereo unspecified)	none
CC1CCCC(NC(=O)COC(=O)CCC(=O)c2cccs2)C1C (stereo unspecified)	Apaf1 activ -273 | Rh110 interf act inactive | Apaf-1 act conf2 inactive
CC(C)N1CCN(Cc2cnc(-c3ccccc3)s2)CC1CCO (stereo unspecified)	Apaf1 activ -45.5 | Rh110 interf act inactive | Apaf-1 act conf2 inactive
COc1ccc(C(=O)/C=C/C(=O)N(CC(=O)NC2CCCCC2)CC2CCCO2)c(O)c1 (stereo unspecified)	none
CC1CN(CCC(=O)Nc2ccc3c(c2)CCC3)CC(C)O1 (stereo unspecified)	Apaf1 activ -85 | Rh110 interf act inactive | Apaf-1 act conf2 inactive
Cc1ccc(C(=O)NCC(=O)N2CCCCCCC2)cc1	none
Oc1cccc(C=NCc2ccccc2)c1O	none
O=C(NCCCn1ccnc1)c1cn(Cc2ccc(F)cc2)nn1	Apaf1 activ -41.0 | Rh110 interf act inactive | Apaf-1 act conf2 inactive
Clc1ccc(N=c2ssnc2Cl)nc1	none
O=C1c2[nH]nc(-c3ccccc3O)c2C(c2cccc(Cl)c2)N1Cc1ccco1 (stereo unspecified)	none
COc1ccc(NC(=O)CSc2nc3c(c(-c4cccs4)c2C#N)CN(C)CC3)cc1OC	none
CC/C(=N/Nc1ccccc1C)c1cnnc(SC)n1	none
O=C(COc1ccccc1)N1CCN=C1SCc1ccc(F)cc1	none
Cc1cc(C)cc(NC(=O)C2C3C=CC4(O3)C2C(=O)N(CCCN2CCCCC2)C4C(=O)NC2CCCCC2)c1 (stereo unspecified)	Apaf1 activ -325 | Rh110 interf act inactive | Apaf-1 act conf2 inactive
CCC1CCc2sc(C(=O)NCC(c3ccccc3OC)N3CCCC3)cc2C1 (stereo unspecified)	none
Cc1cccc(CNc2ncnc3ccc(-c4ccc5c(c4)OCCO5)cc23)c1	none
CCc1cc2c(NCc3ccco3)ncnc2s1	Apaf1 activ -110 | Rh110 interf act inactive | Apaf-1 act conf2 inactive
O=C1NCC(c2ccccc2)C1C(=O)N/N=C\c1ccc(-c2cccc(Cl)c2Cl)o1 (stereo unspecified)	none
C#CCOCCOCCOCCNc1nc(N2CCN(C(=O)CCCCCCCCCCNC(=O)[C@H]([C@@H](C)CC)n3cc(CCCCCN)nn3)CC2)nc(N2CCN(C(=O)CCCCCCCCCCNC(=O)[C@H](CCCCN)n3cc(CCCC(=O)O)nn3)CC2)n1	none
CN(C)CCCNC(=O)CC1C[C@H](C(=O)N2CCCCC2)[C@@]2(CCc3ccccc3)c3[nH]c4ccccc4c3CCN2C1=O (stereo partly specified)	none
C/C(=N\NC(=O)c1nnn(-c2nonc2N)c1-c1cccs1)c1ccc(C)cc1	Apaf1 activ -44 | Rh110 interf act inactive | Apaf-1 act conf2 inactive
CN(C)CCNC(=O)c1ccc(COc2ccc(Cl)cc2Cl)cc1	none
O=C(CCc1ccccc1)Nc1ccc(NC(=O)c2ccco2)cc1	Apaf1 activ -192.7 | Rh110 interf act inactive | Apaf-1 act conf2 inactive
Oc1ccc2ccccc2c1C=NC12CN3CCN(CN(C3)C1)C2	none
C#CCOCCOCCOCCNc1nc(N2CCN(C(=O)CCCCCCCCCCNC(=O)[C@H](CCCCN)n3cc(C)nn3)CC2)nc(N2CCN(C(=O)CCCCCCCCCCNC(=O)[C@H](CCCCN)n3cc(CCCC(=O)O)nn3)CC2)n1	none
CCN(CC)C(=O)CSc1nc2ccccc2c(=O)n1CC	Apaf1 activ -176 | Rh110 interf act inactive | Apaf-1 act conf2 inactive
COc1cc2c(cc1OC)CN(Cc1cc(=O)oc3cc(C)c(Cl)cc13)CC2	Apaf1 activ -42.9 | Rh110 interf act inactive | Apaf-1 act conf2 inactive
Cc1cccc(NC(=S)NCc2ccc3c(c2)cc(C)n3C)c1C	none
COCCNC(=O)c1onc(CSc2ccccc2)c1C(=O)O	Apaf1 activ -44.0 | Rh110 interf act inactive | Apaf-1 act conf2 inactive
COC(=O)c1ccc2c(=O)n(CCCCCC(=O)N3CCN(c4ccccc4)CC3)c(=O)[nH]c2c1	none
CCn1c(SCC(=O)OC(C)C)nnc1-c1ccccc1	Apaf1 activ -76.1 | Rh110 interf act inactive | Apaf-1 act conf2 inactive
O=C1C(=O)N(c2nccs2)C(c2ccccc2F)/C1=C(\O)c1ccc2c(c1)OCCO2 (stereo unspecified)	Apaf1 activ -40 | Rh110 interf act inactive | Apaf-1 act conf2 inactive
CN(C(=S)Nc1ccc(SC(F)F)cc1)c1ccc(O)cc1	none
N#CC1=C2SCN(Cc3ccccc3)CN2C(=O)CC1c1cccs1 (stereo unspecified)	none
COc1ccc(CC(=O)NNS(=O)(=O)c2ccc([N+](=O)[O-])cc2)cc1OC	Apaf1 activ -479 | Rh110 interf act inactive | Apaf-1 act conf2 inactive
CS(=O)(=O)N(CC(=O)Nc1ccccc1C(=O)N1CCOCC1)c1cccc(F)c1	Apaf1 activ -57.3 | Rh110 interf act inactive | Apaf-1 act conf2 inactive
COc1ccc(C2=NN(c3ccccc3)C(=O)/C2=C\c2ccc(O)c(OC)c2)cc1	none
COc1cccc2c1C(=O)c1c(O)c3c(c(O)c1C2=O)C[C@@](O)(C(=O)CO)C[C@@H]3O[C@H]1C[C@H](N)[C@H](O)[C@H](C)O1	none
